Assay results published in PMC4066744 (Nucleic Acids Research, 2014).
Each block holds one molecule with its values, some of them ahead of it.

Columns and labels:
[1] = target: KIX domain from mouse CBP 586-672 (mouse) (UniProt P45481); experiment: fluorescence polarisation
[2] = target: KIX domain of CBP/p300 (mouse CBP 586–672) (Mus musculus, UniProt P45481); format: binding; conditions: for decrease in affinity for the KIX domain relative to native E2A AD2–1: mutant peptide versus wild-type E2A AD2–1, fluorescence anisotropy titration
How it was run: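 Mouse CBP KIX (586–672), E. coli BL21(DE3)-expressed, purified, with final size exclusion in 20 mM MES pH 6.0, 1 mM β-mercaptoethanol (same buffer for titration). KIX spiked with 100 nM FITC-peptide titrated into that peptide. Ex 492/em 523 nm; three readings per injection averaged. Kd from quadratic one-site fit plus linear non-specific term. Mutant-peptide series run in triplicate; mean ± standard error.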

[3] = target: KIX^ΔPCETsite (Phe612Ala/Asp622Ala/Arg624Ala/Lys667Glu quadruple KIX mutant) (Mus musculus, UniProt P45481, D622A/F612A/K667E/R624A); format: binding; conditions: 250 μM versus 17 μM
[4] = target: KIX domain from mouse CBP 586-672 (mouse, UniProt P45481 586-672); experiment: NMR titration
KIX domain from mouse CBP 586-672, sequence (P45481 586-672): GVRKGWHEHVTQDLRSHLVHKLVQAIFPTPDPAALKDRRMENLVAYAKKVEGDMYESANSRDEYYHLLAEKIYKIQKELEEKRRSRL

KIX domain from mouse CBP 586-672 (mouse), sequence (P45481 586-672): as above
KIX domain of CBP/p300 (mouse CBP 586–672), sequence (P45481 586-672): as above
KIX^ΔPCETsite (Phe612Ala/Asp622Ala/Arg624Ala/Lys667Glu quadruple KIX mutant), sequence (P45481 586-672 F612A/D622A/R624A/K667E): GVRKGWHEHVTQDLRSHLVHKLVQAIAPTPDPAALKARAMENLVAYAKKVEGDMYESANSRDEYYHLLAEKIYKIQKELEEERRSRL

- Kd [1]: 86 µM
Molecule: E2A AD2-1 Leu404Ala FITC-labelled synthetic mutant peptide (from UniProt P15923 394-407)

- Kd [1]: 102 µM
Molecule: E2A AD2-1 Leu397Ala FITC-labelled synthetic mutant peptide (from UniProt P15923 394-407)

- decrease in affinity for the KIX domain relative to native E2A AD2–1 [2]: approximately 5 fold
Molecule: Ac-EDHLDEAIHVARSH-NH2 (N-terminus and C-terminus assumed) [E2A AD2–1 Leu404Ala]

- decrease in affinity of KIX^ΔPCETsite mutant relative to native KIX [3]: 15 fold
Molecule: Ac-EDHLDEAIHVLRSH-NH2 [E2A AD2–1]

- Kd [1]: 7.2 µM
Molecule: E2A AD2-1 Ala400Leu FITC-labelled synthetic mutant peptide (from UniProt P15923 394-407)

Molecule: Ac-EDHLDEAIHVLRSHAVGTAGDMHTLLP-NH2 [E2A AD2–1/2]
- Kd [2]: 21 ± 3 µM

- Kd [1]: 106 µM
Molecule: E2A AD2-1 Ile401Ala FITC-labelled synthetic mutant peptide (from UniProt P15923 394-407)

- Kd [1]: 13.5 µM
Molecule: E2A AD2-1 His402Ala FITC-labelled synthetic mutant peptide (from UniProt P15923 394-407)

Molecule: Ac-EDHLDEAIHVLRSHY-NH2 [E2A AD2–1 (C-terminal tyrosine)]
- Kd [2]: 21 ± 5 µM

- decrease in affinity for the KIX domain relative to native E2A AD2–1 [2]: 6 fold
Molecule: Ac-EDHADEAIHVLRSH-NH2 (N-terminus and C-terminus assumed) [E2A AD2–1 Leu397Ala]

- binding result [4]: binds
Molecule: EDHLDEAIHVLRSHAVGTAGDMHTLLP [Unfused recombinant E2A AD2-1/2 (E2A residues 394-420)]
